pIC50: −log10 of the molar value. Active and inactive are the calls of the source. The calls are words filed in the database; no cut-off is given here.
Key:
[1] = tested on: BJ; experiment: Antiproliferative activity against human BJ cells expressing TERT at 3 uM after 2 to 8 days by trypan blue assay; type: functional, cell-based; conditions: 0.5 uM, in the assay text read “at 0.5 uM” for “at 3 uM”
How it was run: (§1)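 Cells seeded at 5 ×10^4 per dish; compounds freshly dissolved and added to the medium 24 h after plating, at 0.5 μM or 3 μM (3 μM only for one derivative). Cell number by Coulter counting and viability by trypan blue exclusion daily, day 1 to day 8. Growth inhibition of treated vs untreated cells calculated at days 2, 4, 6 and 8. Representative experiments in quintuplicate, SD shown.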

[2] = tested on: BJ; experiment: Induction of DNA damage response in human BJ cells expressing human TERT assessed as phosphorylation of gamma H2AX at 1 uM after 24 hrs by immunofluorescence; type: functional, cell-based
How it was run: (§2)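 BJ-EHLT and BJ-hTERT fibroblasts exposed to a range of concentrations for 24 h. Fixed in 2% formaldehyde, permeabilized in 0.25% Triton X-100, immunostained for γ-H2AX and 53BP1. Percentage of positive cells scored. Three independent experiments, SD.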

[3] = tested on: Nucleic Acid; experiment: Binding affinity to human 21-TT G-quadruplex DNA structure assessed as bound DNA at 5:10 DNA to drug ratio by electrospray ionization mass spectrometry; type: nucleic-acid assay
How it was run: (§3)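 ESI-MS in 150 mM ammonium acetate; DNA 5 μM final (per duplex or quadruplex unit); ligand at drug/DNA ratios 0.5 to 4. Methanol (15%) added just before injection, after binding equilibrium. K1 and K2 for 1:1 and 2:1 complexes, and % bound DNA, taken from relative peak intensities assuming equal response factors. At least three repeats.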

[4] = tested on: Nucleic Acid; experiment: Binding affinity to human DK66 duplex DNA structure assessed as bound DNA at 5:20 DNA to drug ratio by electrospray ionization mass spectrometry; type: nucleic-acid assay; how it was run: as §3
[5] = tested on: BJ; experiment: Cell cycle arrest in human BJ cells expressing TERT assessed as accumulation at S stage at 0.5 uM after 96 hrs by propidium iodide staining based flow cytometry (reference value: 9%); type: ADME
[6] = tested on: BJ; experiment: Induction of DNA damage response in human BJ cells expressing SV40 early region EHLT assessed as phosphorylation of gamma H2AX at 0.25 uM after 24 hrs by immunofluorescence method; type: functional, cell-based; how it was run: as §2
[7] = tested on: BJ; experiment: Induction of telomere dysfunction induced foci n human BJ cells expressing SV40 early protein EHLT assessed as increase in gamma H2AX/TRF1 co-localization at 1 uM by Deconvolution microscopy; type: functional
How it was run: (§4)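 BJ-EHLT cells stained for TRF1 together with γ-H2AX or 53BP1 and imaged by deconvolution microscopy. Cells with four or more γ-H2AX/TRF1 foci scored as TIF positive; percentage of TIF-positive cells and mean TIFs per nucleus recorded. Mean of three experiments, SD.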

[8] = tested on: BJ; experiment: Cell cycle arrest in human BJ cells expressing TERT assessed as accumulation at G0/G1 stage at 0.5 uM after 24 hrs by propidium iodide staining based flow cytometry (reference value: 61%); type: ADME
[9] = tested on: BJ; experiment: Delocalization of POT1 protein from […] in human BJ cells expressing SV40 early protein EHLT after 72 hrs by chromatin immunoprecipitation assay; type: functional, cell-based
How it was run: (§5)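 BJ-EHLT cells treated 24 or 72 h. Formaldehyde-crosslinked chromatin immunoprecipitated with anti-TRF1, anti-TRF2 or anti-POT1; β-actin antibody as negative control. Precipitates blotted and probed for telomeric repeats (ALU probe as nonspecific). Densitometry gives percentage of precipitated DNA relative to input (10% and 1%). Four independent experiments, SD.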

[10] = tested on: BJ; experiment: Cell cycle arrest in human BJ cells expressing TERT assessed as accumulation at G0/G1 stage at 0.5 uM after 48 hrs by propidium iodide staining based flow cytometry (reference value: 80%); type: ADME
[11] = tested on: Nucleic Acid; experiment: Binding affinity to human 21-TT G-quadruplex DNA structure assessed as second step association constant by electrospray ionization mass spectrometry; type: nucleic-acid assay; how it was run: as §3
[12] = tested on: BJ; experiment: Induction of DNA damage n human BJ cells expressing SV40 early protein EHLT assessed as increase in gamma-H2Ax phosphorylation at 0.5 uM; type: functional; how it was run: as §2
[13] = tested on: BJ; experiment: Induction of DNA damage response in human BJ cells expressing SV40 early protein EHLT assessed as accumulation of PCNA in S-phase by Hoechst staining based Leica deconvolution microscopic analysis; type: functional, cell-based
How it was run: (§6)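 BJ-EHLT cells co-immunostained for γ-H2AX and PCNA, nuclei counterstained with Hoechst, imaged by deconvolution microscopy. Percentages of γ-H2AX+/PCNA− and γ-H2AX+/PCNA+ nuclei scored. Mean of three independent experiments.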

[14] = tested on: BJ; experiment: Delocalization of TRF2 protein from […] in human BJ cells expressing SV40 early protein EHLT by chromatin immunoprecipitation assay; type: functional, cell-based; how it was run: as §5
[15] = tested on: PC-3; experiment: Antiproliferative activity against human PC3 after 2 to 8 days by trypan blue assay; type: functional, cell-based; how it was run: as §1
[16] = tested on: BJ; experiment: Delocalization of POT1 protein from […] in human BJ cells expressing SV40 early protein EHLT after 24 hrs by chromatin immunoprecipitation assay; type: functional, cell-based; how it was run: as §5
[17] = tested on: Nucleic Acid; experiment: Binding affinity to human DK66 duplex DNA structure assessed as second step association constant by electrospray ionization mass spectrometry; type: nucleic-acid assay; how it was run: as §3
[18] = tested on: BJ; experiment: Cell cycle arrest in human BJ cells expressing TERT assessed as accumulation at G0/G1 stage at 0.5 uM after 72 hrs by propidium iodide staining based flow cytometry (reference value: 83%); type: ADME
[19] = tested on: Nucleic Acid; experiment: Binding affinity to human 21-TT G-quadruplex DNA structure assessed as bound DNA at 5:5 DNA to drug ratio by electrospray ionization mass spectrometry; type: nucleic-acid assay; how it was run: as §3
[20] = tested on: HT-29; experiment: Cytotoxicity against human HT-29 cells after 4 days by clonogenic assay relative to control; type: functional, cell-based; conditions: HT-29, 96 h
How it was run: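 Clonogenic survival: cells seeded at 2 × 10^5 per dish and exposed for 4 days to 0.5-2 μM. Surviving fraction taken as absolute survival of treated over control. Four experiments, each in triplicate; mean with SD.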

[21] = tested on: BJ; experiment: Induction of DNA damage response in human BJ cells expressing SV40 early protein EHLT assessed as accumulation of gamma-H2AX foci in S-phase by Hoechst staining based Leica deconvolution microscopic analysis; type: functional; how it was run: as §6
[22] = tested on: Nucleic Acid; experiment: Binding affinity to human 21-TT G-quadruplex DNA structure at 1:1 DNA to calf thymus DNA ratio by competitive inhibition assay; type: nucleic-acid assay; set-up: concentration or dose not given beside the values
How it was run: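 ESI-MS competition: quadruplex DNA and ligand each 5 μM final, plus calf thymus DNA at duplex/quadruplex ratios 1 and 5 (by phosphate concentration), in ammonium acetate. Percentage bound quadruplex and normalized bound quadruplex (N%) measured by mass spectrometry. SD over at least three independent experiments.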

[23] = tested on: BJ; experiment: Induction of DNA damage response in human BJ cells expressing human TERT assessed as phosphorylation of […] at 1 uM after 24 hrs by immunofluorescence; type: functional, cell-based; how it was run: as §2
[24] = tested on: BJ; experiment: Induction of telomere dysfunction induced foci n human BJ cells expressing SV40 early protein EHLT assessed as increase in gamma H2AX/TRF1 co-localization by Deconvolution microscopy; type: functional, cell-based; how it was run: as §4
[25] = tested on: BJ; experiment: Induction of telomere dysfunction induced foci n human BJ cells expressing SV40 early protein EHLT assessed as increase in 53BP1/TRF1 co-localization by Deconvolution microscopy; type: functional, cell-based; how it was run: as §4
[26] = tested on: Nucleic Acid; experiment: Stabilization of human duplex DNA T-loop assessed as change in melting temperature at 1 uM by FRET assay; type: nucleic-acid assay
[27] = tested on: Nucleic Acid; experiment: Stabilization of 21-mer human F21T G4-telomeric quadruplex assessed as change in melting temperature at 1 uM by FRET assay; type: nucleic-acid assay

SMILES: O=C1c2ccc3c4ccc5c6c(cc(N7CCCCC7)c(c7ccc(c2c37)C(=O)N1CCOCCN1CCCCC1)c64)C(=O)N(CCOCCN1CCCCC1)C5=O
- Activity [1]: Non-toxic
- Activity [2]: inactive
- Activity [3]: 75%
- Activity [4]: 21%
- Activity [5]: 1.5%
- Activity [6]: Active
- Activity [7]: 50%
- Activity [8]: 62.8%
- Activity [9]: Active
- Activity [10]: 78.4%
- log Ks [11]: 5
- Activity [12]: 50%
- Activity [13]: Active
- Activity [14]: inactive
- Activity [15]: Active
- Activity [16]: Active
- log Ks [17]: 4.2
- Activity [18]: 87.3%
- Activity [19]: 56%
- pIC50 [20]: 5.96
- Activity [21]: 80%
- Activity [22]: 47%
- Activity [23]: inactive
- Activity [24]: Active
- Activity [25]: Active
- ΔTm [26]: -0.2 °C
- ΔTm [27]: 23 °C

Source: ChEMBL document CHEMBL1687886, “N-cyclic bay-substituted perylene G-quadruplex ligands have selective antiproliferative effects on cancer cells and induce telomere damage” (J Med Chem, 2011)
